The text below walks through data of ChEMBL document CHEMBL1142684, “Application of a flexible synthesis of (5R)-thiolactomycin to develop new inhibitors of type I fatty acid synthase” (J Med Chem, 2005).

The target in experiment [1] is Fatty acid synthase (Homo sapiens, UniProt P49327). The experiment can be described thus: Inhibitory concentration against purified human fatty acid synthase activity in ZR-75-1 breast cancer cells. The method, boiled down:
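FAS purified from ZR-75-1 human breast cancer cells (2 µg per well). Overall reaction read at 37 °C as malonyl-CoA-dependent NADPH oxidation at 340 nm, every 10 s for 5 min. Average of duplicate runs; neg means IC50 > 50 µg/mL.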

Experiment [2] relates to MCF7. Kind of experiment: Inhibitory concentration against fatty acid synthesis in MCF-7 breast cancer cells. The experiment is classed as functional, cell-based, Homo sapiens.
The test system of experiment [3] is MCF7. The experiment can be described thus: Inhibitory concentration against MCF-7 breast cancer cells in XTT assay (non radioactive assay). Type of experiment: functional, cell-based, Homo sapiens. The method, boiled down:
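MCF-7 human breast cancer cells, cytotoxicity measured by XTT cell proliferation assay (nonradioactive). The procedure was adapted from the kit instructions. IC50 is the average of duplicate runs.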
Background: Formazan colour is commonly taken as a measure of viable cells.

Experiment [4] relates to Mus musculus. The experiment can be described thus: Maximum amount of weight loss in Balb/C mice after 7 days of 60 mg/kg intraperitoneal administration. The experiment is classed as functional. Put shortly: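 Balb/C mice were given a single ip dose of 60 mg/kg in 100 µL DMSO (stock 10 mg/mL in DMSO), or vehicle alone. Mice were weighed daily until treated animals returned to pretreatment weight. The value is the maximum weight loss measured over 7 days.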

Where [5] appears, read: Homo sapiens, MCF7, read-out: IC50.

Converted amounts (≈) assume the structure as drawn.

Chain of Fatty acid synthase (P49327 whole entry): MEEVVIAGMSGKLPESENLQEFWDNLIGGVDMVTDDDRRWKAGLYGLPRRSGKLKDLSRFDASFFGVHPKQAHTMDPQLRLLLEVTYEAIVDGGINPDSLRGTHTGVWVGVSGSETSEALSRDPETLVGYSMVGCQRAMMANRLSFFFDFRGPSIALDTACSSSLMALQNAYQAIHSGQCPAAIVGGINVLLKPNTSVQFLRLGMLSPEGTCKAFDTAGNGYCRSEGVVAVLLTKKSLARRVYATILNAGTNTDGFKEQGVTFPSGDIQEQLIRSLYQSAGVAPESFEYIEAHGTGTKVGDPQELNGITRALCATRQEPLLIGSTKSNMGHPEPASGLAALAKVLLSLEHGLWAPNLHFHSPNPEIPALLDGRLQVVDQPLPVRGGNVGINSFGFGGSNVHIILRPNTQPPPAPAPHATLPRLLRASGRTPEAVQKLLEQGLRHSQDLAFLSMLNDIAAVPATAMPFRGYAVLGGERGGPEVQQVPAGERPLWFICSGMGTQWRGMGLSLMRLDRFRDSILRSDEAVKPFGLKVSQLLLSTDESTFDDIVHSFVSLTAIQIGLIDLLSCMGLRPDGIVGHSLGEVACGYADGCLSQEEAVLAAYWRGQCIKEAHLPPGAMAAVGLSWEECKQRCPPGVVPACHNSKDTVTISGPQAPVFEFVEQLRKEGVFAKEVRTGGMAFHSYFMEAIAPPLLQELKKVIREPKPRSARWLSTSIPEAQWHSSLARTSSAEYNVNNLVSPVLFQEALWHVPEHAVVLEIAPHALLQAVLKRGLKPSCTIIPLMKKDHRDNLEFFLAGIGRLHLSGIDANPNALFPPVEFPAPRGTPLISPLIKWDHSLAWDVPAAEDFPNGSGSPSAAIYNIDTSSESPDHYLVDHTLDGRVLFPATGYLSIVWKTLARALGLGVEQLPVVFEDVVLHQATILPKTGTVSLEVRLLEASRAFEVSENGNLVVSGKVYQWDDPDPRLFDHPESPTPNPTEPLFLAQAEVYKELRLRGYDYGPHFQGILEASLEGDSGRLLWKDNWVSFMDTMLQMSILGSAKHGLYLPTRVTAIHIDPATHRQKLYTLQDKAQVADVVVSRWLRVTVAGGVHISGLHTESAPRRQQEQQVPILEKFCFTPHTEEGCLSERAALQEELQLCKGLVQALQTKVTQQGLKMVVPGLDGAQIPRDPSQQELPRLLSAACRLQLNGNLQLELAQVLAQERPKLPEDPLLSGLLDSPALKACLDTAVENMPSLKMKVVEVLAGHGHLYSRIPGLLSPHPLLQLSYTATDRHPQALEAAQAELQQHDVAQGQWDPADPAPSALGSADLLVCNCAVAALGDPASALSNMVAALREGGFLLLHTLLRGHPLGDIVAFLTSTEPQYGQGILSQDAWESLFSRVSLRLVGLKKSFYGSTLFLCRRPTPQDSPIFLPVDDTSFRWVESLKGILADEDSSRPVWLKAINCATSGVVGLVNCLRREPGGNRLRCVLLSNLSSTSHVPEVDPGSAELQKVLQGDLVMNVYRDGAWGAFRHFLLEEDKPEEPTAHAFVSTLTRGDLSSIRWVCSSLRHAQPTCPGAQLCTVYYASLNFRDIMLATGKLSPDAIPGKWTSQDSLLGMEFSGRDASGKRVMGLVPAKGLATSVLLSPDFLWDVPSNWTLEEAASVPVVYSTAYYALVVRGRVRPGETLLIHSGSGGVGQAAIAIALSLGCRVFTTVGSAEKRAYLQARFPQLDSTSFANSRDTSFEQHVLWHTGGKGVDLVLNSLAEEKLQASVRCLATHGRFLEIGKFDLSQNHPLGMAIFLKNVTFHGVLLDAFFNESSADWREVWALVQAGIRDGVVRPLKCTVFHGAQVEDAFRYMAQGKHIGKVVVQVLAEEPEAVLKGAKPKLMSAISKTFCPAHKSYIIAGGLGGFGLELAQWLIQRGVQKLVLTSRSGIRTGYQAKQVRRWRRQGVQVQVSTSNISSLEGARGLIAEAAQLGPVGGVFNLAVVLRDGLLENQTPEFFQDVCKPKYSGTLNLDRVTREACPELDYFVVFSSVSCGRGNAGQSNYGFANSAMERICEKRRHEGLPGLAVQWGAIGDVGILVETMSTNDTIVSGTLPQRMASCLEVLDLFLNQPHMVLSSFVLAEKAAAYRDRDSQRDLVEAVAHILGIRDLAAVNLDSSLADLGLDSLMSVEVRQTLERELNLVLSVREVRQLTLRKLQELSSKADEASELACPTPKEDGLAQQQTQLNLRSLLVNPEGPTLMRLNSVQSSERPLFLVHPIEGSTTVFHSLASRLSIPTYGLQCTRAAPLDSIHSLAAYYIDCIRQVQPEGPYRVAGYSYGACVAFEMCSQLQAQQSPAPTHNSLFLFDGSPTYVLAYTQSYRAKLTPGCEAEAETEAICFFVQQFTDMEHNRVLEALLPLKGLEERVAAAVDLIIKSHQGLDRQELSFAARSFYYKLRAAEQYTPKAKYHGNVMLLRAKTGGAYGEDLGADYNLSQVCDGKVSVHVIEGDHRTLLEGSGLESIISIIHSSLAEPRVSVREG

Regarding `C=CCNC(=O)COC1=CC(=O)S[C@]1(C)CCCCCCCC`, the figures for the IC50 in experiment [1], in experiment [2] (setting [5]) and in experiment [3] (setting [5]) were greater than 147 µM, greater than 50 µg/mL and 12.1 µg/mL (≈ 35.6 µM), respectively. Besides, in experiment [4], the Weight loss is on record as 2.4%.
Turning to `CCCCCCCC[C@@]1(C)SC(=O)C=C1OCC(=O)OCC`, the IC50 in experiment [1] is greater than 152 µM; in experiment [2] (setting [5]), 10.8 µg/mL (≈ 32.9 µM); in experiment [3] (setting [5]) it was 35.3 µg/mL (≈ 107 µM). This molecule also came in with a Weight loss in experiment [4] of 2.7%.
Turning to `C[C@]1(Cc2ccccc2)SC(O)=CC1=O`, the IC50 is greater than 227 µM in experiment [1], greater than 50 µg/mL in experiment [2] (setting [5]) and greater than 80 µg/mL in experiment [3] (setting [5]). Moreover, the Weight loss in experiment [4] came out at 1.6%.
`C=CCOC(=O)OC1=CC(=O)S[C@]1(C)CCCCCCCC`: the IC50 is 20.8 µM in experiment [1], 14.2 µg/mL (≈ 43.5 µM) in experiment [2] (setting [5]) and 37.3 µg/mL (≈ 114 µM) in experiment [3] (setting [5]). Also, the Weight loss in experiment [4] worked out at 3.4%.
Turning to `CCCCCCCC[C@@]1(C)SC(O)=C(C)C1=O`, the results for the IC50 in experiment [1], in experiment [2] (setting [5]) and in experiment [3] (setting [5]) were 192 µM, 16.5 µg/mL (≈ 64.3 µM) and 48 µg/mL (≈ 187 µM), respectively. For the same molecule, the Weight loss in experiment [4] is reported as 0%.
For the molecule `CCCCCCCC[C@@]1(C)SC(O)=C(C(C)=O)C1=O`, the half-inhibitory concentration (IC50) in experiment [1] is greater than 176 µM; in experiment [2] (setting [5]) it was 12 µg/mL (≈ 42.2 µM); in experiment [3] (setting [5]), 12.5 µg/mL (≈ 43.9 µM). This molecule came in with a Weight loss in experiment [4] of 8.2%.
The like results for `CCCCCCCC[C@@]1(C)SC(O)=CC1=O` were, in that order, 16.5 µM, 12.6 µg/mL (≈ 52 µM), 17.6 µg/mL (≈ 72.6 µM) and 2%.
Regarding `CCCCCC[C@@]1(C)SC(=O)C=C1OC`, the values for the IC50 in experiment [1], in experiment [2] (setting [5]) and in experiment [3] (setting [5]) were greater than 219 µM, 14 µg/mL (≈ 61.3 µM) and 9.4 µg/mL (≈ 41.2 µM), respectively.
With `CCCCCCCC[C@@]1(C)SC(=O)C=C1OC`, the concentration for half-maximal inhibition (IC50) in experiment [1] is greater than 195 µM; in experiment [2] (setting [5]), greater than 50 µg/mL; in experiment [3] (setting [5]) it was 16.4 µg/mL (≈ 64 µM).
On to `CCCCCC[C@@]1(C)SC(=O)C=C1OCCCCCl`, for which the IC50 in experiment [1] was greater than 164 µM; in experiment [2] (setting [5]) it was 8.6 µg/mL (≈ 28.2 µM); in experiment [3] (setting [5]) it was 20.8 µg/mL (≈ 68.2 µM).
On to `C/C=C/C(C)=C/[C@@]1(C)SC(O)=CC1=O`, for which the values for the IC50 in experiment [1], in experiment [2] (setting [5]) and in experiment [3] (setting [5]) were greater than 238 µM, 17.3 µg/mL (≈ 82.3 µM) and greater than 80 µg/mL, respectively. The molecule also gave a Weight loss in experiment [4] of 4.1%.
As to `C=CCC1(CC=C)C(=O)S[C@](C)(CCCCCCCC)C1=O`, the IC50 in experiment [1] was greater than 155 µM; in experiment [2] (setting [5]), greater than 50 µg/mL; in experiment [3] (setting [5]) it was 40.5 µg/mL (≈ 126 µM).
For the molecule `C=CCOC1=CC(=O)S[C@]1(C)CCCCCCCC`, the values for the half-maximal inhibitory concentration (IC50) in experiment [1], in experiment [2] (setting [5]) and in experiment [3] (setting [5]) were greater than 177 µM, greater than 50 µg/mL and 14.5 µg/mL (≈ 51.3 µM), respectively.
As to `CCCCCC[C@@]1(C)SC(=O)C=C1OCC(=O)OCC`, the IC50 in experiment [1] is greater than 166 µM; in experiment [2] (setting [5]), 14.2 µg/mL (≈ 47.3 µM); in experiment [3] (setting [5]), 39.6 µg/mL (≈ 132 µM).
As to `C=CCC1(C)C(=O)S[C@](C)(CCCCCCCC)C1=O` (some centres undefined), the IC50 was greater than 169 µM in experiment [1], greater than 50 µg/mL in experiment [2] (setting [5]) and 40.5 µg/mL (≈ 137 µM) in experiment [3] (setting [5]).
Regarding `CCCC/C=C/C=C/[C@@]1(C)SC(O)=CC1=O`, the half-maximal inhibitory concentration (IC50) in experiment [1] was 36.5 µM; in experiment [2] (setting [5]) it was 22.6 µg/mL (≈ 94.8 µM); in experiment [3] (setting [5]), 60 µg/mL (≈ 252 µM). Also, the Weight loss in experiment [4] came out at 11%.
For `CCCCCCCC[C@@]1(C)SC(=O)C=C1OC(=O)OCC` the same measures were 14.6 µM, 14.5 µg/mL (≈ 46.1 µM), 15.1 µg/mL (≈ 48 µM) and 7.1%.
As to `C=C/C(C)=C/[C@@]1(C)SC(=O)C=C1O`, the IC50 in experiment [1] is 42.8 µM; in experiment [3] (setting [5]), greater than 80 µg/mL. Besides, the Weight loss in experiment [4] was 7.8%.
`CCCCCC[C@@]1(C)SC(=O)C=C1OCC(=O)NCC(=O)OC`: the IC50 in experiment [1] was greater than 146 µM; in experiment [2] (setting [5]), 9.8 µg/mL (≈ 28.5 µM); in experiment [3] (setting [5]), 40.5 µg/mL (≈ 118 µM).
Take `COC1=CC(=O)S[C@]1(C)Cc1ccccc1`: the values for the IC50 in experiment [1] and in experiment [2] (setting [5]) were greater than 213 µM and greater than 50 µg/mL, respectively.
`CCCCCCCC[C@@]1(C)SC(=O)C=C1OCCCCCl`: the IC50 in experiment [1] was greater than 150 µM; in experiment [2] (setting [5]), greater than 50 µg/mL; in experiment [3] (setting [5]), 35.3 µg/mL (≈ 106 µM).
For `CCCCCCCC[C@@]1(C)SC(O)=C(C(=O)OC)C1=O` the same measures were greater than 166 µM, 18.7 µg/mL (≈ 62.2 µM) and 47.2 µg/mL (≈ 157 µM).
For `CCCCCC[C@@]1(C)SC(O)=CC1=O` the same measures were greater than 233 µM, 16.5 µg/mL (≈ 77 µM) and greater than 80 µg/mL.
With `C=CCOC1=C(C)C(=O)S[C@]1(C)CCCCCCCC`, the results for the IC50 in experiment [1], in experiment [2] (setting [5]) and in experiment [3] (setting [5]) were greater than 169 µM, greater than 50 µg/mL and 34.7 µg/mL (≈ 117 µM), respectively.
As for `CCCCCCCC[C@@]1(C)SC(=O)C=C1OC(=O)OC`, the IC50 in experiment [1] was 6.99 µM; in experiment [2] (setting [5]), 10.7 µg/mL (≈ 35.6 µM); in experiment [3] (setting [5]), 21.6 µg/mL (≈ 71.9 µM). In experiment [4], this molecule had a Weight loss of 6.1%.
The like results for `CC/C=C/C=C/[C@@]1(C)SC(O)=CC1=O` were, in that order, greater than 238 µM, 16.9 µg/mL (≈ 80.4 µM), greater than 80 µg/mL and 3.2%.
For `CCCCCCCC[C@@]1(C)SC(O)=C(C(=O)C(F)(F)F)C1=O`, the IC50 in experiment [1] was 121 µM; in experiment [2] (setting [5]), 14.7 µg/mL (≈ 43.4 µM); in experiment [3] (setting [5]) it was 18.4 µg/mL (≈ 54.4 µM).
For the molecule `CCCCCC[C@@]1(C)SC(=O)C=C1OCC(=O)NCC(=O)O`, the figures for the IC50 in experiment [1] and in experiment [2] (setting [5]) were greater than 152 µM and 6.6 µg/mL (≈ 20 µM), respectively. In addition, the Weight loss in experiment [4] is given as 3.5%.
As to `CCCCCC[C@@]1(C)SC(=O)C=C1OCC(=O)NCCCBr`, the IC50 in experiment [1] is greater than 127 µM; in experiment [2] (setting [5]), 6.7 µg/mL (≈ 17.1 µM); in experiment [3] (setting [5]), 21 µg/mL (≈ 53.5 µM).
Regarding `CCCCCCCC[C@@]1(C)SC(=O)C=C1OC(=O)CC`, the IC50 in experiment [1] was greater than 168 µM; in experiment [2] (setting [5]) it was 22.6 µg/mL (≈ 75.7 µM); in experiment [3] (setting [5]), 26.8 µg/mL (≈ 89.8 µM).
Regarding `CCCCCCCC[C@@]1(C)SC(=O)C=C1OCC(=O)O`, the IC50 is greater than 166 µM in experiment [1] and 13.8 µg/mL (≈ 45.9 µM) in experiment [2] (setting [5]).
`C=CCOC1=CC(=O)S[C@]1(C)CCCCCC`: the figures for the IC50 in experiment [1], in experiment [2] (setting [5]) and in experiment [3] (setting [5]) were greater than 197 µM, greater than 50 µg/mL and 9 µg/mL (≈ 35.4 µM), respectively.
With `C=CCC1=C(O)S[C@](C)(CCCCCCCC)C1=O`, the IC50 was 9.91 µM in experiment [1], 34.8 µg/mL (≈ 123 µM) in experiment [2] (setting [5]) and 44.4 µg/mL (≈ 157 µM) in experiment [3] (setting [5]).
The like results for `C#CCOC1=CC(=O)S[C@]1(C)CCCCCC` were, in that order, greater than 198 µM, 21.9 µg/mL (≈ 86.8 µM) and 8.9 µg/mL (≈ 35.3 µM).
Turning to `CCCCCCCC[C@@]1(C)SC(=O)C(C)=C1OC`, the half-maximal inhibitory concentration (IC50) in experiment [1] is greater than 185 µM; in experiment [2] (setting [5]), greater than 50 µg/mL; in experiment [3] (setting [5]), 17.3 µg/mL (≈ 64 µM).
As for `CCCCCCCC[C@@]1(C)SC(O)=C(C(C)O)C1=O` (stereo in doubt; 29), the IC50 was 19.9 µM in experiment [1], 17.6 µg/mL (≈ 61.4 µM) in experiment [2] (setting [5]) and 23.9 µg/mL (≈ 83.4 µM) in experiment [3] (setting [5]). Further, the Weight loss in experiment [4] (60 mg/kg) was 3.5%.
On to `CCCCCCCC[C@@]1(C)SC(O)=C(C(C)O)C1=O` (stereo in doubt; 30), for which the IC50 in experiment [1] was 11.5 µM; in experiment [2] (mcf7) it was 21.7 µg/mL (≈ 75.8 µM); in experiment [3] (mcf7), 21 µg/mL (≈ 73.3 µM). This molecule showed a Weight loss in experiment [4] (60 mg/kg) of 0.2%.
`C=C/C(C)=C/[C@@]1(C)SC(=O)C(C)=C1O` (stereo in doubt; form 1) [THIOLACTOMYCIN]: the IC50 in experiment [1] was 100 µM; in experiment [2] (setting [5]), 38.4 µg/mL (≈ 183 µM); in experiment [3] (setting [5]) it was greater than 80 µg/mL.
Turning to `C=C/C(C)=C/[C@@]1(C)SC(=O)C(C)=C1O` (stereo in doubt; form 2) [THIOLACTOMYCIN], the concentration for half-maximal inhibition (IC50) in experiment [1] is 143 µM; in experiment [2] (mcf7), 41.8 µg/mL (≈ 199 µM). The molecule further registered a Weight loss in experiment [4] of 2.6%.

Usually IC50 stands for the concentration that inhibits the measured activity by half.
